This is an account of results in ChEMBL document CHEMBL4270656, “Synthesis and evaluation of 2-substituted 4(3H)-quinazolinone thioether derivatives as monoamine oxidase inhibitors” (Bioorg Med Chem, 2018).

Series [1] has as its target T1, Amine oxidase [flavin-containing] A (Homo sapiens, UniProt P21397).
T1 sequence (P21397 whole entry): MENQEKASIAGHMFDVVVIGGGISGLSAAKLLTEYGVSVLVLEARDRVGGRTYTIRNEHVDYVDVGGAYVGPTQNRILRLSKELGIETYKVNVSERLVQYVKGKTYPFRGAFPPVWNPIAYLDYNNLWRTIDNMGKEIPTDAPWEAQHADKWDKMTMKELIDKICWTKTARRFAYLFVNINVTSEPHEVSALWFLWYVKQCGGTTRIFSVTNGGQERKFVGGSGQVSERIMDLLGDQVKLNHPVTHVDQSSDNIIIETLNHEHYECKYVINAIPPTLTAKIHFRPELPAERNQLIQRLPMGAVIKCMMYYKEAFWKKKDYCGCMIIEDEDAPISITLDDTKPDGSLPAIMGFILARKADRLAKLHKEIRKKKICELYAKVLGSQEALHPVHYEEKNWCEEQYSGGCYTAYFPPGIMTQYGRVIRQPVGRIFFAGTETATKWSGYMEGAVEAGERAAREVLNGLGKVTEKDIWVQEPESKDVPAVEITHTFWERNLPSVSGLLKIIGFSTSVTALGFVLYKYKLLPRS
The series can be described thus: Inhibition of recombinant human MAO-A at 100 uM using kynuramine as substrate after 20 mins by fluorescence spectrophotometric analysis. Put shortly:
(§1)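 Recombinant human enzyme from insect-cell microsomes, MAO-A 0.0075 or MAO-B 0.015 mg protein/mL, in 100 mM potassium phosphate pH 7.4 made isotonic with KCl. Kynuramine 50 µM, inhibitor up to 100 µM, DMSO 4% final. 20 min at 37 °C, stopped with 2 N NaOH. 4-Hydroxyquinoline read by fluorescence (ex 310/em 400 nm) against a calibration curve.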

The target in series [2] is T2, Amine oxidase [flavin-containing] B (Homo sapiens, UniProt P27338).
T2 sequence (P27338 whole entry): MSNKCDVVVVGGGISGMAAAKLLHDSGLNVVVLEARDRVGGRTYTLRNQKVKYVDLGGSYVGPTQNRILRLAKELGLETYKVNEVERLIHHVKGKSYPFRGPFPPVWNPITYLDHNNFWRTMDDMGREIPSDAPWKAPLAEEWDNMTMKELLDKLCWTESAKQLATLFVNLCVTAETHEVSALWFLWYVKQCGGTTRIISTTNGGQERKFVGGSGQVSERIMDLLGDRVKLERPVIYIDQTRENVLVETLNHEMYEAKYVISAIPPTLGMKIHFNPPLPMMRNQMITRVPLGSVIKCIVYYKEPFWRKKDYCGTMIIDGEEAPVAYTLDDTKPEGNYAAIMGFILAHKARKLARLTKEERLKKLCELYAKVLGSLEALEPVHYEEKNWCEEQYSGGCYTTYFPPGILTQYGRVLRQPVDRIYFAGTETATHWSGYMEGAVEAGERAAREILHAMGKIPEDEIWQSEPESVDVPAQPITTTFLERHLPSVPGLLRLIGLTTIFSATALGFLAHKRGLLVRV
The series is described as follows: Inhibition of recombinant human MAO-B using kynuramine as substrate after 20 mins by fluorescence spectrophotometric analysis.

Series [3] is filed under the species Homo sapiens. The series can be described thus: Selectivity index, ratio of IC50 for recombinant human MAO-A by IC50 for recombinant human MAO-B. The method in brief: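 IC50 values for MAO-A and MAO-B taken from kynuramine fluorescence assays (0.003–100 µM inhibitor, 20 min at 37 °C) and fitted by one-site competition. Triplicate means. Index is IC50(MAO-A)/IC50(MAO-B).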

For series [4], the target named is T2, Amine oxidase [flavin-containing] B. The series is described as follows: Inhibition of recombinant human MAO-B using kynuramine as substrate assessed as enzyme activity recovered after 20 mins by fluorescence spectrophotometric analysis. Details: scale not given: the % may be the effect or the level left. Put shortly: (§2)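 Pre-incubated 15 min at 37 °C, then dialysed 24 h at 4 °C (10 kDa cut-off) with buffer changes at 3 and 7 h. Diluted twofold with kynuramine (50 µM final), run 20 min at 37 °C, read by fluorescence. Triplicate; activity relative to inhibitor-free dialysed control.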

For series [5] the target is unchanged. The series is described as follows: Competitive inhibition of recombinant human MAO-B using kynuramine as substrate after 20 mins by Lineweaver-Burk plot analysis. The method in brief: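 Human MAO-B (insect-cell microsome, 0.015 mg/mL final) in 100 mM potassium phosphate pH 7.4 made isotonic with KCl. Six Lineweaver-Burk plots: one without inhibitor and five at 1/4, 1/2, 3/4, 1 and 1 1/4 × IC50. Kynuramine 15–250 µM, eight levels per plot. 20 min at 37 °C, NaOH stop, 4-hydroxyquinoline fluorescence. Ki taken from slopes plotted against inhibitor concentration.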

For series [6] the target is unchanged. The series can be described thus: Reversible inhibition of recombinant human MAO-B using kynuramine as substrate assessed as recovery of enzyme activity at 4 times IC50 preincubated for 15 mins followed by dialysis for 24 hrs and subsequent addition of substrate measured after 20 mins by fluorescence spectrophotometric analysis relative to control. Details: scale not given: the % may be the effect or the level left. Put shortly:
as §2

For series [7] the target is unchanged. The series is described as follows: Inhibition of recombinant human MAO-B at 100 uM using kynuramine as substrate after 20 mins by fluorescence spectrophotometric analysis. The method in brief:
as §1

SMILES strings stand for the structures.

As usually defined, the IC50 is the midpoint of a concentration-inhibition curve. As a reminder, the Ki is the dissociation constant of the complex between target and ligand, obtained from inhibition or displacement.

Regarding `O=c1[nH]c(SCCCc2ccccc2)nc2ccccc12`, the “inhibition (INH)” value in series [1] was “Not Active”. Also, in series [2], the IC50 stood at 5990 nM. The Ratio IC50 in series [3] was over 17.
As to `O=c1[nH]c(SCc2ccc(Br)cc2)nc2ccccc12`, in series [1], the “inhibition (INH)” value is reported as “Not Active”. Further, the IC50 in series [2] amounted to 779 nM. Further, the Ratio IC50 in series [3] was over 128.
Take `Oc1nc(SCc2cccc(Cl)c2)nc2ccccc12`: the “inhibition (INH)” value in series [1] is on record as “Not Active”. For the same molecule, in series [2], the half-inhibitory concentration (IC50) was determined as 230 nM. In addition, in series [3], the Ratio IC50 was over 435.
Take `O=c1[nH]c(SCc2cccc(Br)c2)nc2ccccc12`: the “inhibition (INH)” value in series [1] is listed as “Not Active”. Also, the 50% inhibitory concentration (IC50) in series [2] was 208 nM. Further, in series [3], the Ratio IC50 is over 481.
Take `O=c1[nH]c(SCc2ccc(F)cc2)nc2ccccc12`: the “inhibition (INH)” value in series [1] is reported as “Not Active”. The 50% inhibitory concentration (IC50) in series [2] came out at 566 nM. For the same molecule, the Ratio IC50 in series [3] is over 177.
For `O=c1[nH]c(SCc2cccc(I)c2)nc2ccccc12`, in series [1], the “inhibition (INH)” value is listed as “Not Active”. Also, the half-inhibitory concentration (IC50) in series [2] was 142 nM. Moreover, in series [3], the Ratio IC50 is over 704. In addition, the figures for the Activity in series [4] and in series [6] were 46% and 108%, respectively. Moreover, in series [5], the Ki was 68 nM.
As for `O=c1[nH]c(SCc2ccc(I)cc2)nc2ccccc12`, the “inhibition (INH)” value in series [1] and in series [7] was “Not Active” each time.
Consider `Oc1nc(SCCOc2ccccc2)nc2ccccc12`, for which the “inhibition (INH)” value in series [1] is recorded as “Not Active”. Moreover, the half-inhibitory concentration (IC50) in series [2] was 1240 nM. Moreover, in series [3], the Ratio IC50 was over 81.
As for `O=c1[nH]c(SCc2ccc(C(F)(F)F)cc2)nc2ccccc12`, the “inhibition (INH)” value in series [1] is on record as “Not Active”. The half-inhibitory concentration (IC50) in series [2] was 700 nM. In addition, in series [3], the Ratio IC50 is over 143.
In the case of `O=c1[nH]c(SCc2ccccc2)nc2ccccc12`, the “inhibition (INH)” value in series [1] is on record as “Not Active”. The half-inhibitory concentration (IC50) in series [2] was 3030 nM. Besides, the Ratio IC50 in series [3] is over 33.
The like results for `O=C(CSc1nc(O)c2ccccc2n1)c1ccccc1` were, in that order, “Not Active”, 31800 nM and over 3.1.
For the molecule `Oc1nc(SCc2cccc(F)c2)nc2ccccc12`, in series [1], the “inhibition (INH)” value is listed as “Not Active”. The IC50 in series [2] is 2500 nM. The Ratio IC50 in series [3] is over 40.
`O=c1[nH]c(SCc2ccncc2)nc2ccccc12`: the “inhibition (INH)” value in series [1] and in series [7] was “Not Active” throughout.
Regarding `Oc1nc(SCc2ccc(Cl)cc2)nc2ccccc12`, the “inhibition (INH)” value in series [1] was “Not Active”. Moreover, in series [2], the half-inhibitory concentration (IC50) turned out to be 482 nM. In addition, in series [3], the Ratio IC50 is over 207.
